Assay results published in ChEMBL document CHEMBL4513216, “Probing the Open Global Health Chemical Diversity Library for Multistage-Active Starting Points for Next-Generation Antimalarials” (ACS Infect Dis, 2020).

Test: Toxicity liver stage against HepG2, at 10uM
Format: cell-based
Design: test concentration 10 uM, cell line HepG2-A16-CD81EGFP
Details: human, HepG2-A16-CD81EGFP cells; read-out: INHIBITION
Method in brief: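 Uninfected HepG2-A16-CD81EGFP cells, 3 × 10^3 per well, 1536-well, plated on prespotted compound at 10 μM final, parasite-free screening media added to match infected plates; puromycin 10 μM positive, DMSO 0.5% negative; run in parallel with 48 h PbLuc assay at 37 °C, 5% CO2; viability by CellTiter-Glo luminescence, normalized to controls.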

Compound	cytotoxicity at 10 µM
CCOC(=O)[C@@H]1[C@@H](c2ccccc2)CN2CCN(C(=O)N(C)C)C[C@H]12	14.8%
CC(O)CN1CC(C)(C)CN(C(=O)CCc2ccccc2)CC1=O (stereo unspecified)	-0.321%
CC(C)COC(=O)N1CC(=O)N(Cc2ccc(Cl)cc2)CC(O)C1 (stereo unspecified)	-0.947%
O=S(=O)(NCC1(O)CCCC1)c1ccccc1Br	-3.87%
O=C(Nc1nc2c(s1)CN(S(=O)(=O)C1CC1)CC2)c1ccc(=O)[nH]c1	-11.1%
CC(=O)N1CCC2(CC1)CN(C(=O)c1ccc3c(c1)OCO3)C2	6.71%
CN(C)C(=O)CN1CCC2(CCN(S(=O)(=O)C3CC3)CC2)C1=O	6.32%
c1cncc(COCC2CNCc3nccn3C2)c1 (stereo unspecified)	14.2%
CN(C)c1ccc2c(c1)CN(C(=O)c1cnccn1)C2c1cnco1 (stereo unspecified)	3.55%
CC(C)OC[C@H]1CCC[C@]12CN(S(=O)(=O)C1CC1)CCO2	-2.51%
CCC(CC)C(=O)N1CCCc2c(cnn2C)C1	6.55%
CN(Cc1cscn1)Cc1cc2c(cc1Br)OCO2	-4%
Cc1ccnc2c1NC(=O)CN2C(=O)CCC(F)(F)F	-15%
Cc1cnn(C2CCCN(C(=O)c3cc(-c4ccccc4C)n[nH]3)C2)c1 (stereo unspecified)	-9.66%
O=C(NCc1ccc(N2CCSCC2)cc1)NCc1cc[nH]n1	-0.645%
CCSc1cc(C(=O)N(Cc2cnn(C)c2)C(C)C)ccn1	4.64%
CN(CC(=O)NS(=O)(=O)c1cccs1)Cc1ccccc1	-9.71%
CC(C)Cc1noc(CN(C)C2CCS(=O)(=O)C2)n1 (stereo unspecified)	5.7%
CSCc1cc(F)ccc1CNC(=O)N1CCC[C@@H]1CO	4.8%
CCNc1c(C#N)c(=O)n(C)c(=O)n1C	0.504%
CC1CN(c2ncnc3ccccc23)CCO1 (stereo unspecified)	23.6%

Compound	cytotoxicity at 10 µM
CC(C)(C)OC(=O)Cn1nc(C2CC2)cc(C(F)(F)F)c1=O	-8.96%
CCOc1ccccc1NC(=O)CN(C)Cc1ccccc1Cl	-6.93%
Cc1cc(CN(C)S(=O)(=O)N2CCCC2c2ccc(C)o2)no1 (stereo unspecified)	3.33%
Cc1ccc(C)c(NC(=O)c2cc(S(=O)(=O)N3CCSCC3)c[nH]2)c1	-0.185%
CCSc1ccc(C(=O)NCCc2nnc(-c3ccco3)[nH]2)cn1	10.7%
COC1CCCN(C(=O)NCC(C)(C)SC)C1 (stereo unspecified)	10.5%
CCn1cc(CN(C)S(=O)(=O)N2CCCC2c2ccco2)cn1 (stereo unspecified)	9.14%
Cc1cc(S(C)(=O)=O)c(C)c(S(=O)(=O)N2CCN(C)CC2)c1	11.7%
Cc1cccc(N2N=C(C(=O)NC(C)Cc3ccco3)CCC2=O)c1 (stereo unspecified)	-9.6%
CCCn1nnnc1CSCc1cn2c(C)cccc2n1	8%
CC(C)c1nc(CNC(C(=O)N2CCOCC2)C(C)C)no1 (stereo unspecified)	6.43%
NC(=O)[C@@H]1Cc2ccccc2CN1S(=O)(=O)N1CCCCCC1	15.6%
CC(NC(=O)Cc1ccccc1F)(C(N)=O)c1cccc(Cl)c1 (stereo unspecified)	17.6%
Cc1cc(C)n(C2CCCN(C(=O)Cn3ccc(=O)n(C)c3=O)C2)n1 (stereo unspecified)	0.437%
CCC(=O)N1CCN(C(=O)NC2CCc3ccccc3C2)CC1 (stereo unspecified)	-15.9%
CCN1C[C@@H]2CN(C(=O)c3cccn3C)C[C@@H]2C1=O	-96.1%
COCC(=O)N1CCCN(Cc2cc(O)c3ccccc3n2)CC1	4.02%
Cc1nnnn1-c1ccc(CC(=O)N2CCOCC(O)C2)cc1 (stereo unspecified)	-7.46%
CCn1c(C2CCNCC2)nn(CCn2cncn2)c1=O	-6.26%
O=S(=O)(CC1CC1)c1ncc(CN2CCOCC2)n1CC1CCCO1 (stereo unspecified)	-3.06%
Cc1c(C(C)NC2CCCC2)cnn1-c1ccc(F)cc1F (stereo unspecified)	4.91%

Compound	cytotoxicity at 10 µM
COCCN(C)C[C@@H]1CN(c2nc(C)cc(C)n2)C[C@@H]1CO	-10.3%
Cc1nc(O)cc(CN2CCC=C(CN(C)C(=O)c3ccco3)C2)n1	8.82%
CCCc1noc(C2CC(=O)N(C(C)(C)C)C2)n1 (stereo unspecified)	0.0198%
COc1ccc(CCNC(=O)N2CCN(C)[C@@H]3CS(=O)(=O)C[C@@H]32)cc1	6.05%
CN(Cc1nncn1C)C(=O)c1cc(COc2ccccc2F)[nH]n1	2.14%
Cc1cc(NC(C)c2nncn2C2CCCC2)n2nc(C)c(C)c2n1 (stereo unspecified)	13.7%
Cc1nc(C(=O)N2CCCCC2c2ccc(CN(C)C)cc2)c(C)o1 (stereo unspecified)	-2.32%
CC(C)(C)CCN1CCC(c2nnc(Cn3cccn3)n2C2CC2)CC1	8.19%
CCN(Cc1ccncc1)C(=O)C1COc2c(cccc2OC)C1 (stereo unspecified)	3.4%
CN(Cc1noc2c1CCCC2)C(=O)C1Cc2ccccc2CN1C (stereo unspecified)	4.74%
O=C1NCCN(C(=O)CN2CCOC2=O)C1c1cccc(F)c1 (stereo unspecified)	8.91%
NCCc1nc(N[C@@H](CO)c2ccccc2)c2ccccc2n1	9.24%
Cc1nn(C)c(Oc2ccc(Cl)cc2)c1CN1CCC(CN)C1 (stereo unspecified)	-7.52%
CCc1oc(C(=O)NCCc2cc(O)nc(C)n2)cc1CN1CCCC1	13.1%
COc1cc(-c2ccc(F)c3c2OC(CN)C3)cc(OC)c1OC (stereo unspecified)	1.35%
CCn1nc(C)c(CCn2ccnc2-c2cc3n(n2)CCCNC3)c1C	-2.1%
COc1ccc(F)cc1C(C(=O)O)N1CCSCC1 (stereo unspecified)	-4.2%
O=C(c1ccc2c(c1)OCO2)N1CCC(Nc2cccnn2)CC1	-15.6%
CCOc1ccnc(N2CCN(C(=O)c3ccc(OC)cc3)CC2)n1	-15.6%
CN(CC(=O)NCc1ccccn1)C1CCCN(c2cccnn2)C1 (stereo unspecified)	-9.06%
O=C(NCCn1ccnc1)N1CCCC1c1ccncc1 (stereo unspecified)	-10.9%

Compound	cytotoxicity at 10 µM
CC(Cn1ccnc1)NC(=O)N1CCN(Cc2ccsc2)CC1 (stereo unspecified)	-6.33%
Cn1cc(C(=O)CC2CCCN2C(=O)c2c[nH]c3ccccc23)cn1 (stereo unspecified)	-1.39%
CN(C)CCN1CCC(CNCc2c[nH]nc2C(C)(C)C)CC1	-3.21%
CCOCCN1CCN(CC(=O)N2CCCC2)CC1CC (stereo unspecified)	-2.47%
Cc1nc(C)n(C2CCCN(C(=O)c3cn4cccnc4n3)C2)n1 (stereo unspecified)	-0.776%
COCCCC(=O)N1CCC(Nc2cccnn2)CC1	-3.69%
COC(=O)N1CCCN(C(=O)NCc2ccc(Cl)s2)CC1	1.76%
CCn1c(C)nnc1CN(C)C1CCN(CCn2cccn2)C1 (stereo unspecified)	1.49%
CCc1nc(C2CCCN2Cc2nccn2Cc2ccccc2)no1 (stereo unspecified)	0.89%
COc1cccc(CN2CCC3(CCN(c4ncc(C)cn4)CC3)C2)c1	-6.5%
CN(C)S(=O)(=O)N1C[C@H]2CCC[C@@]2(COCc2ccccn2)C1	0.718%
CCN1CCn2c(C)cnc2C12CCN(C(=O)c1ccc(Cl)cc1)CC2	1.22%
CN(C)Cc1cc(=O)n2c(n1)CN(C(=O)c1ccc[nH]1)CCC2	-123%
CNCCc1nc2cc(Cl)ccc2[nH]1	21.2%
Cn1ccc(C(=O)N2C[C@@H]3CCN(c4cccnc4)C[C@@H]3C2)n1	-106%
Cc1ccc2c(n1)N(CC1CC1)CCN(Cc1ccco1)C2	2.75%
Cc1ccc(N2CCN(C(=O)CN3C[C@H]4CC[C@@H]3C4)CC2=O)cc1	-1.41%
Cc1ccc(OCc2occc2C(=O)N2C[C@@H]3C(CN(C)C)[C@@H]3C2)cc1 (stereo partly specified)	-1%
